Measurements: article PMC10078363 (Journal of Pineal Research, 2022)
Where two headings read alike, the source gives them in different places.

Key:
murine Abcg2 [1] = target: T1, murine Abcg2 (Mus musculus, UniProt Q7TMS5); type: in vivo, mice; conditions: 30 min after i.v. melatonin 10 mg/kg
T1 sequence (Q7TMS5 1-657): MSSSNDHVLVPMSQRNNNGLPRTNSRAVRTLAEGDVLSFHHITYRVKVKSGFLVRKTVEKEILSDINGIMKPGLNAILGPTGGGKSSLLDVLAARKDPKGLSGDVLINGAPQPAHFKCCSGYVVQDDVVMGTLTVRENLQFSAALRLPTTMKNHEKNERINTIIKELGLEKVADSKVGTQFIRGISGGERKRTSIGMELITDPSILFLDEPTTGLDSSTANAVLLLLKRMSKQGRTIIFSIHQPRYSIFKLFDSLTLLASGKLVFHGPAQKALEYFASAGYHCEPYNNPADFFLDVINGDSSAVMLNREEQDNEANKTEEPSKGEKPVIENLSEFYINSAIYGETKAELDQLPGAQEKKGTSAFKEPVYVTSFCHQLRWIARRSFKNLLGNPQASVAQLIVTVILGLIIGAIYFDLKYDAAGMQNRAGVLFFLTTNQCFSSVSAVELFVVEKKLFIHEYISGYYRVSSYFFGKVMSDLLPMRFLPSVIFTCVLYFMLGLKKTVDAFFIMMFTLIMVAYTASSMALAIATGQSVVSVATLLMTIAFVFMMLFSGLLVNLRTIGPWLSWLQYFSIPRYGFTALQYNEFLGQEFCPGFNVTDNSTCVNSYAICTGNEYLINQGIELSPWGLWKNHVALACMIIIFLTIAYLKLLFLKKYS

murine Abcg2 [2] = target: T1, murine Abcg2; experiment: Transepithelial transport assay in MDCK‐II cells transduced with murine Abcg2; type: in vitro ADME; conditions: mAbcg2 MDCK‐II, +Ko143 (1 µM); Mel 10 µM, 6‐SO‐Mel 8 µM, 6‐OH‐Mel 10 µM
Outline: (§1)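 MDCK-II monolayers, parental or transduced with an ABCG2 variant, in Hanks' balanced salt solution with 25 mM HEPES. Both sides are refreshed with or without Ko143 (1 µM). Test compound (8–10 µM) is added to one side, and the opposite side is sampled at 1, 2, 3 and 4 h. Analysis is by HPLC-UV at 310 nm. Ratio is apically directed % over basolaterally directed % at 4 h; n ≥ 3, mean ± SD.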

murine Abcg2 [3] = type: in vivo; conditions: male, FVB/N, mouse, plasma, oral, 10 mg/kg body weight, Abcg2−/− male mice, 1 h after oral melatonin 10 mg/kg
Outline: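 Male Abcg2−/− and wild-type mice (FVB/N background, n = 8) are dosed orally in the morning with 10 mg/kg melatonin in 10% ethanol/40% PEG/50% saline. Plasma and tissues are taken at 1 h. Samples are precipitated with acetonitrile, then a melatonin-d4 internal standard is added. Analysis is LC-MS/MS on C18 with a water/methanol gradient (1 mM ammonium formate, 0.01% formic acid). Hydroxylated metabolites are reported as arbitrary units. Groups are compared by t-test or Mann–Whitney.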

ovine ABCG2 = experiment: Transepithelial transport assay in MDCK‐II cells transduced with ovine ABCG2; type: in vitro ADME; conditions: oABCG2 MDCK‐II, +Ko143 (1 µM); Mel 10 µM, 6‐SO‐Mel 8 µM, 6‐OH‐Mel 10 µM
Outline: as §1

[4] = Transepithelial transport assay in parental MDCK‐II cells; type: in vitro ADME, canine; conditions: dog, with Ko143 1 µM
Outline: as §1

murine Abcg2 [5] = type: in vivo, mice; conditions: female, FVB/N, mouse, intravenous, 10 mg/kg body weight, Abcg2−/− lactating female mice, 30 min after i.v. melatonin 10 mg/kg
human ABCG2 = experiment: Transepithelial transport assay in MDCK‐II cells transduced with human ABCG2; type: in vitro ADME; conditions: with Ko143 1 µM
Outline: as §1

[6] = wild‐type lactating female mice

SMILES	Milk levels (relative abundance) (murine Abcg2 [1]; Abcg2−/− lactating female mice)	Milk to plasma ratio (relative abundance) (murine Abcg2 [1]; Abcg2−/− lactating female mice)	Fold higher milk concentration/levels in wild‐type compared with Abcg2−/− (murine Abcg2 [1]; lactating female mice)	Fold higher milk to plasma ratio in wild‐type compared with Abcg2−/− (murine Abcg2 [1]; lactating female mice)	Milk levels (relative abundance) (murine Abcg2 [1]; [6])	Milk to plasma ratio (relative abundance) (murine Abcg2 [1]; [6])	Relative efflux transport ratio (basal to apical % / apical to basal %) at 4 h (murine Abcg2 [2])	concentration at 1 h (murine Abcg2 [3])	Relative efflux transport ratio (basal to apical % / apical to basal %) at 4 h (ovine ABCG2)	efflux ratio at 4 h [4]	concentration at 30 min (murine Abcg2 [5]; milk, Milk concentration)	Kp at 30 min (murine Abcg2 [5]; milk, Milk to plasma ratio)	concentration at 30 min (murine Abcg2 [5]; plasma, Plasma concentration)	efflux ratio at 4 h (human ABCG2)
COc1ccc2[nH]c(O)c(CCNC(C)=O)c2c1 [2‐OH‐Mel, 2‐hydroxymelatonin]	1.42 ± 0.66 arbitrary units	1.75 ± 0.29 arbitrary units	around twofold	around twofold	2.90 ± 1.24 arbitrary units	3.68 ± 1.34 arbitrary units								
COc1ccc2[nH]cc(CCNC(C)=O)c2c1 [melatonin]			almost twofold				1.00 ± 0.06	9.39 ± 4.59 ng/mL	0.99 ± 0.11	1.05 ± 0.06	6340 ± 3870 ng/mL	0.02 ± 0.01	288000 ± 89300 ng/mL	1.02 ± 0.07
